One data set concerns U937 cells. The experiment in a line: CellTiter-Glo Luminescent cell viability assay. The note with it: for inhibition at 25 µM / inhibition at 50 µM / inhibition at 100 µM / inhibition at 200 µM: Homo sapiens, U-937, 72 h, read-out: Percent inhibition at different concentrations of compounds (antiproliferative); for Percent inhibition at different concentrations of compounds (antiproliferative): U937 cells, 72 h, relative to Mitomycin C = 100%. The class given is cell-based, human. The procedure, abridged: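 Human myeloid leukaemia U937 cells exposed to a range of test compound concentrations for 72 h, with Mitomycin C as positive control and DMSO diluent as negative control. CellTiter-Glo reagent added at an equal volume to the medium, mixed 2 min for lysis, then held 10 min at room temperature before luminescence was read. Viability was computed as RLU test ×100/RLU control. Half-maximal inhibitory concentration was fitted from the dose series.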
A general note: In ATP-based viability assays light output follows the ATP content of the culture.

Data set [1] is described as follows: LDH release cytotoxicity assay. The class given is cell-based. The following applies: human, U937 cells. The gist of the method:
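U937 cells were plated in 96-well format and given various test compound concentrations, with Triton X100 as positive cytotoxicity control, for 4 h at 37 °C. Plates were spun 5 min at 1000 RPM, and supernatant was moved to a fresh plate with LDH detection reagent for 10 min at room temperature in the dark. Optical density was then read, and half-maximal concentration was derived from the doses.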
(Release of lactate dehydrogenase indicates damage to the cell membrane.)

Turning to `COC(=O)COc1cccc(NC(=O)C2(c3ccccc3)CC2)c1` [Compound 8a, Methyl 2-(3-(1-phenylcyclopropane-1-carboxamido)phenoxy)acetate], in the data set with U937 cells, the inhibition at 25 µM is 28%, the inhibition at 50 µM turned out to be 28%, the inhibition at 100 µM worked out at 102% and the inhibition at 200 µM was found to be 100%. Moreover, in data set [1], the inhibition at 4 h, 12.5 µM is -1%; the inhibition at 4 h, 25 µM is 2%; the inhibition at 4 h, 50 µM is 2%; the inhibition at 4 h, 100 µM worked out at 1%.

For `COC(=O)COc1ccc(NC(=O)C2(c3ccccc3)CC2)cc1` [Compound 8b, Methyl 2-(4-(1-phenylcyclopropane-1-carboxamido)phenoxy)acetate], in the data set on U937 cells, the inhibition at 25 µM was determined as 41%, the inhibition at 50 µM is 44%, the inhibition at 100 µM amounted to 102% and the inhibition at 200 µM amounted to 101%. In addition, in data set [1], the inhibition at 4 h, 12.5 µM was -2%; the inhibition at 4 h, 25 µM was -3%; the inhibition at 4 h, 50 µM was -2%; the inhibition at 4 h, 100 µM is -2%.

With `COC(=O)COc1ccc(NC(=O)C2(c3ccccc3)CC2)c(C)c1` [Compound 8c, Methyl 2-(3-methyl-4-(1-phenylcyclopropane-1-carboxamido)phenoxy)acetate], in the data set on U937 cells, the inhibition at 25 µM came out at 37%, the inhibition at 50 µM was determined as 63%, the inhibition at 100 µM was 102% and the inhibition at 200 µM turned out to be 101%. Further, in data set [1], the inhibition at 4 h, 12.5 µM came out at 0%; the inhibition at 4 h, 25 µM was -1%; the inhibition at 4 h, 50 µM came to 0%; the inhibition at 4 h, 100 µM is -1%.

Turning to `COC(=O)COc1ccc(NC(=O)C2(c3ccccc3)CC2)cc1Br` [Compound 8d, Methyl 2-(2-bromo-4-(1-phenylcyclopropane-1-carboxamido)phenoxy)acetate], in the data set on U937 cells, the inhibition at 25 µM was 15%, the inhibition at 50 µM worked out at 24%, the inhibition at 100 µM came out at 100% and the inhibition at 200 µM is 101%. For the same compound, in data set [1], the inhibition at 4 h, 12.5 µM is -1%; the inhibition at 4 h, 25 µM was 0%; the inhibition at 4 h, 50 µM is 3%; the inhibition at 4 h, 100 µM was -3%.

For the compound `COC(=O)COc1cccc(NC(=O)C2(c3cccc(C)c3)CC2)c1` [Compound 8e, Methyl 2-(3-(1-(m-tolyl)cyclopropane-1-carboxamido)phenoxy)acetate], in the data set on U937 cells, the inhibition at 25 µM is 46%, the inhibition at 50 µM came out at 45%, the inhibition at 100 µM was 59% and the inhibition at 200 µM was 101%. In addition, in data set [1], the inhibition at 4 h, 12.5 µM was -3%; the inhibition at 4 h, 25 µM was -4%; the inhibition at 4 h, 50 µM is -1%; the inhibition at 4 h, 100 µM was -1%.

Consider `COC(=O)COc1ccc(NC(=O)C2(c3cccc(C)c3)CC2)cc1` [Compound 8f, Methyl 2-(4-(1-(m-tolyl)cyclopropane-1-carboxamido)phenoxy)acetate], for which, in the data set with U937 cells, the inhibition at 25 µM stood at 34%, the inhibition at 50 µM stood at 36%, the inhibition at 100 µM was 32% and the inhibition at 200 µM turned out to be 100%. Moreover, in data set [1], the inhibition at 4 h, 12.5 µM was -1%; the inhibition at 4 h, 25 µM was -1%; the inhibition at 4 h, 50 µM was 0%; the inhibition at 4 h, 100 µM turned out to be 0%.

As for `COC(=O)COc1ccc(NC(=O)C2(c3cccc(C)c3)CC2)c(C)c1` [Compound 8g, Methyl 2-(3-methyl-4-(1-(m-tolyl)cyclopropane-1-carboxamido)phenoxy)acetate], in the data set on U937 cells, the inhibition at 25 µM came to 18%, the inhibition at 50 µM stood at 25%, the inhibition at 100 µM was 89% and the inhibition at 200 µM came out at 100%. In addition, in data set [1], the inhibition at 4 h, 12.5 µM was 0%; the inhibition at 4 h, 25 µM stood at 0%; the inhibition at 4 h, 50 µM came to 1%; the inhibition at 4 h, 100 µM came to 0%.

Consider `COC(=O)COc1cccc(NC(=O)C2(c3ccc(OC)cc3)CC2)c1` [Compound 8h, Methyl 2-(3-(1-(4-methoxyphenyl)cyclopropane-1-carboxamido)phenoxy)acetate], for which, in the data set on U937 cells, the inhibition at 25 µM is 17%, the inhibition at 50 µM is 80%, the inhibition at 100 µM came out at 98% and the inhibition at 200 µM worked out at 100%. Moreover, in data set [1], the inhibition at 4 h, 12.5 µM is 0%; the inhibition at 4 h, 25 µM is 3%; the inhibition at 4 h, 50 µM amounted to 0%; the inhibition at 4 h, 100 µM is -2%.

In the case of `COC(=O)COc1ccc(NC(=O)C2(c3ccc(OC)cc3)CC2)cc1` [Compound 8i, Methyl 2-(4-(1-(4-methoxyphenyl)cyclopropane-1-carboxamido)phenoxy)acetate], in the data set on U937 cells, the inhibition at 25 µM was 28%, the inhibition at 50 µM turned out to be 38%, the inhibition at 100 µM is 80% and the inhibition at 200 µM worked out at 101%. In data set [1], the inhibition at 4 h, 12.5 µM is -3%; the inhibition at 4 h, 25 µM was 0%; the inhibition at 4 h, 50 µM was -2%; the inhibition at 4 h, 100 µM is -2%.

As for `COC(=O)COc1ccc(NC(=O)C2(c3ccc(F)cc3)CC2)cc1` [Compound 8j, Methyl 2-(4-(1-(4-fluorophenyl)cyclopropane-1-carboxamido)phenoxy)acetate], in the data set with U937 cells, the inhibition at 25 µM was -12%, the inhibition at 50 µM is 39%, the inhibition at 100 µM stood at 76% and the inhibition at 200 µM was found to be 101%. For the same compound, in data set [1], the inhibition at 4 h, 12.5 µM came to 0%; the inhibition at 4 h, 25 µM was -1%; the inhibition at 4 h, 50 µM is -2%; the inhibition at 4 h, 100 µM is -1%.

Consider `COC(=O)COc1ccc(NC(=O)C2(c3ccc(F)cc3)CC2)c(C)c1` [Compound 8k, Methyl 2-(4-(1-(4-fluorophenyl)cyclopropane-1-carboxamido)-3-methylphenoxy)acetate], for which, in the data set on U937 cells, the inhibition at 25 µM came out at 32%, the inhibition at 50 µM amounted to 74%, the inhibition at 100 µM turned out to be 101% and the inhibition at 200 µM is 102%. Besides, in data set [1], the inhibition at 4 h, 12.5 µM came out at 0%; the inhibition at 4 h, 25 µM was found to be 0%; the inhibition at 4 h, 50 µM was -1%; the inhibition at 4 h, 100 µM was determined as 4%.

As to `COC(=O)COc1cccc(NC(=O)C2(c3ccc(Cl)cc3)CC2)c1` [Compound 8l, Methyl 2-(3-(1-(4-chlorophenyl)cyclopropane-1-carboxamido)phenoxy)acetate], in the data set with U937 cells, the inhibition at 25 µM is 63%, the inhibition at 50 µM is 96%, the inhibition at 100 µM turned out to be 101% and the inhibition at 200 µM was found to be 102%. In data set [1], the inhibition at 4 h, 12.5 µM was -1%; the inhibition at 4 h, 25 µM was -1%; the inhibition at 4 h, 50 µM was 0%; the inhibition at 4 h, 100 µM was determined as 2%.

As for “Methyl 2-(4-(1-(3-bromophenyl)cyclopropane-1-carboxamido)-3-methylphenoxy)acetate [Compound 8q]”, the “Percent inhibition at different concentrations of compounds (antiproliferative)” value is 26% in the data set with U937 cells (25 μM), 45% in the data set with U937 cells (50 μM), 102% in the data set on U937 cells (100 μM) and 102% with U937 cells (200 μM).

These data come from PMC9898299 (Heliyon, 2023).
